How the values were obtained:
[1] = Percent survivors at dose 100 umol/kg day; assay type: functional, Mus musculus
Outline: (§1)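 Adult female Swiss mice (20–25 g) had chow and water ad libitum. The retinoid was homogenized as a suspension in aqueous 8% Cremophor EL plus 10% propylene glycol. It was given ip as 10 weekday injections over 14 days. Controls received vehicle alone. Survivors were weighed on days 1, 5, 10 and 15, and dates of death were recorded. Survival was scored at days 8 and 15.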

[2] = Percent survivors at dose 300 umol/kg day; assay type: functional, Mus musculus; outline: as §1
Mus musculus [3] = species on record: Mus musculus; test: Tested for relative activity in a 20-week anti-papilloma experiment in female CD-1 mice at dose 1.7 nmol; assay type: functional
Outline: (§2)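 Female Charles River CD-1 mice, 8 weeks old, in random groups of 25–30, were shaved 2 days before initiation with 200 nmol DMBA in acetone on the back. From 2 weeks on, 8.5 nmol TPA was applied twice weekly for 20 weeks. Retinoid in 0.2 mL acetone, or acetone alone for controls, was given 1 h before each TPA dose. Papillomas were counted weekly, and mean papillomas per mouse were compared with controls at 20 weeks.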

[4] = Percent survivors at dose 600 umol/kg day; assay type: functional, Mus musculus; outline: as §1
Cricetinae gen. sp. [5] = test: Activity of compound the was expressed as ratio of active hamster tracheal organ cultures(TOC) to the total cultures at 10e-11 M concentration; 10/20; assay type: functional, Cricetulus griseus, Trachea
Outline: (§3)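 Tracheal organ cultures came from vitamin A-deficient hamsters. Each culture was scored for reversal of keratinization and reported as active cultures out of total cultures at each retinoid concentration tested (10⁻⁸ to 10⁻¹² M). The protocol followed earlier published methods.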

Mus musculus [6] = species on record: Mus musculus; test: Percent decrease in average number of papillomas at dose 1.7 nmol *-p<0.01; assay type: functional; outline: as §2
[7] = Mortality range in days at dose 600 umol/kg day; 7-13; assay type: functional, Mus musculus; outline: as §1
[8] = Mortality range in days at dose 200 umol/kg day; 14-15; assay type: functional, Mus musculus; outline: as §1
Mus musculus [9] = species on record: Mus musculus; test: Tested for relative activity in a 20-week anti-papilloma experiment in female CD-1 mice at dose 17 nmol; assay type: functional; outline: as §2
[10] = Percent survivors at dose 33 umol/kg day; assay type: functional, Mus musculus; outline: as §1
[11] = Percent survivors at dose 200 umol/kg day; assay type: functional, Mus musculus; outline: as §1
Cricetinae gen. sp. [12] = test: Activity of compound the was expressed as ratio of active hamster tracheal organ cultures(TOC) to the total cultures at 10e-10 M concentration; 18/19; assay type: functional, Cricetulus griseus, Trachea; outline: as §3
Mus musculus [13] = species on record: Mus musculus; test: Tested for percentage of mice with papillomas in a 20-week anti-papilloma experiment in female CD-1 mice at dose 170 nmol
[14] = Mortality range in days at dose 300 umol/kg day; 10-14; assay type: functional, Mus musculus; outline: as §1
Mus musculus [15] = species on record: Mus musculus; test: Percent decrease in average number of papillomas at dose 170 nmol *-p<0.001; assay type: functional; outline: as §2
Mus musculus [16] = species on record: Mus musculus; test: Percent decrease in average number of papillomas at dose 17 nmol *-p<0.001; assay type: functional; outline: as §2
[17] = Percent survivors at dose 67 umol/kg day; assay type: functional, Mus musculus; outline: as §1
Cricetinae gen. sp. [18] = test: Activity of compound the was expressed as ratio of active hamster tracheal organ cultures(TOC) to the total cultures at 10e-12 M concentration; 3/19; assay type: functional, Cricetulus griseus, Trachea; outline: as §3
Cricetinae gen. sp. [19] = test: Molarity required to effect reversal of keratinization in 50% of cultures.; assay type: functional, Cricetulus griseus
[20] = biological target: T1, Ornithine decarboxylase (Mus musculus) (UniProt P00860); test: Inhibition of the induction of ornithine decarboxylase in mouse epidermis by the tumor promoter 12-O-tetradecanoylphorbol-13-acetate (ODC) at dose 17 nmol; Inhibition not significant
T1 sequence (whole entry): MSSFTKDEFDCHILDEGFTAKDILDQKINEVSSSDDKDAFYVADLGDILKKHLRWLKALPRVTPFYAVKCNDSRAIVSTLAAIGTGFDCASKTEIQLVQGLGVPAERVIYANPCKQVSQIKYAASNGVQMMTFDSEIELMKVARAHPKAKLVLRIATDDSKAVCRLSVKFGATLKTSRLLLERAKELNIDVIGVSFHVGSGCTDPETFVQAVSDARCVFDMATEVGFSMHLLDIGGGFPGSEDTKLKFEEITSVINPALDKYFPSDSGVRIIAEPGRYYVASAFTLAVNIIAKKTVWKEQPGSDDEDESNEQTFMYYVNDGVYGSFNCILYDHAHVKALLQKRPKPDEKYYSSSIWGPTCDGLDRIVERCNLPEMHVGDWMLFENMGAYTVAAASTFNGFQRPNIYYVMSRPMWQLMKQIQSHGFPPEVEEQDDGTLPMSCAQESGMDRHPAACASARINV

Cricetinae gen. sp. [21] = test: Activity of compound the was expressed as ratio of active hamster tracheal organ cultures(TOC) to the total cultures at 10e-10 M concentration; 1/7; assay type: functional, Cricetulus griseus, Trachea; outline: as §3
Cricetinae gen. sp. [22] = test: Activity of compound the was expressed as ratio of active hamster tracheal organ cultures(TOC) to the total cultures at 10e-8 M concentration; 2/7; assay type: functional, Cricetulus griseus, Trachea; outline: as §3
Cricetinae gen. sp. [23] = test: Activity of compound the was expressed as ratio of active hamster tracheal organ cultures(TOC) to the total cultures at 10e-9 M concentration; 1/7; assay type: functional, Cricetulus griseus, Trachea; outline: as §3
[24] = biological target: T1, Ornithine decarboxylase (Mus musculus); test: Inhibition of the induction of ornithine decarboxylase in mouse epidermis by the tumor promoter 12-O-tetradecanoylphorbol-13-acetate (ODC) at dose 1.7 nmol; Inhibition not significant
Cricetinae gen. sp. [25] = test: Activity of compound the was expressed as ratio of active hamster tracheal organ cultures(TOC) to the total cultures at 10e-8 M concentration; 6/7; assay type: functional, Cricetulus griseus, Trachea; outline: as §3
Cricetinae gen. sp. [26] = test: Activity of compound the was expressed as ratio of active hamster tracheal organ cultures(TOC) to the total cultures at 10e-10 M concentration; 3/7; assay type: functional, Cricetulus griseus, Trachea; outline: as §3
[27] = biological target: T1, Ornithine decarboxylase (Mus musculus); test: Inhibition of the induction of ornithine decarboxylase in mouse epidermis by the tumor promoter 12-O-tetradecanoylphorbol-13-acetate (ODC) at dose 17 nmol
Cricetinae gen. sp. [28] = test: Activity of compound the was expressed as ratio of active hamster tracheal organ cultures(TOC) to the total cultures at 10e-9 M concentration; 4/7; assay type: functional, Cricetulus griseus, Trachea; outline: as §3
[29] = biological target: T1, Ornithine decarboxylase (Mus musculus); test: Inhibition of the induction of ornithine decarboxylase in mouse epidermis by the tumor promoter 12-O-tetradecanoylphorbol-13-acetate (ODC) at dose 1.7 nmol
[30] = biological target: T1, Ornithine decarboxylase (Mus musculus); test: Inhibition of the induction of ornithine decarboxylase in mouse epidermis by the tumor promoter 12-O-tetradecanoylphorbol-13-acetate (ODC) at dose 17 nmol * inhibition not significant
[31] = biological target: T1, Ornithine decarboxylase (Mus musculus); test: Inhibition of the induction of ornithine decarboxylase in mouse epidermis by the tumor promoter 12-O-tetradecanoylphorbol-13-acetate (ODC) at dose 1.7 nmol * p<0.001* inhibition not significant
Cricetinae gen. sp. [32] = test: Activity of compound the was expressed as ratio of active hamster tracheal organ cultures(TOC) to the total cultures at 10e-8 M concentration; 4/7; assay type: functional, Cricetulus griseus, Trachea; outline: as §3
Cricetinae gen. sp. [33] = test: Activity of compound the was expressed as ratio of active hamster tracheal organ cultures(TOC) to the total cultures at 10e-9 M concentration; 2/6; assay type: functional, Cricetulus griseus, Trachea; outline: as §3
[34] = biological target: T1, Ornithine decarboxylase (Mus musculus); test: Inhibition of the induction of ornithine decarboxylase in mouse epidermis by the tumor promoter 12-O-tetradecanoylphorbol-13-acetate (ODC) at dose 1.7 nmol * p<0.001
Cricetinae gen. sp. [35] = test: Activity of compound the was expressed as ratio of active hamster tracheal organ cultures(TOC) to the total cultures at 10e-10 M concentration; 7/7; assay type: functional, Cricetulus griseus, Trachea; conditions: in the assay text read “10e-8 M” for “1 nM”; outline: as §3
Cricetinae gen. sp. [36] = test: Activity of compound the was expressed as ratio of active hamster tracheal organ cultures(TOC) to the total cultures at 10e-12 M concentration; 0/6; assay type: functional, Cricetulus griseus, Trachea; conditions: in the assay text read “1 nM” for “10 pM”; outline: as §3
Cricetinae gen. sp. [37] = test: Activity of compound the was expressed as ratio of active hamster tracheal organ cultures(TOC) to the total cultures at 10e-11 M concentration; 7/7; assay type: functional, Cricetulus griseus, Trachea; conditions: in the assay text read “10e-9 M” for “100 pM”; outline: as §3
[38] = biological target: T1, Ornithine decarboxylase (Mus musculus); test: Inhibition of the induction of ornithine decarboxylase in mouse epidermis by the tumor promoter 12-O-tetradecanoylphorbol-13-acetate (ODC) at dose 17 nmol * p<0.001

For `CC1=C(/C=C/C(C)=C/C=C/C(C)=C/C(=O)O)C(C)(C)CCC1` [TRETINOIN], the “Survivors at day 8” value [1] was 100%, the “Survivors at day 15” value [1] was 100% and the “Survivors at day 8” value [2] was 100%. The “Survivors at day 15” value [2] was 0%, the Activity (Mus musculus [3]) was 69% and the “Survivors at day 8” value [4] was 95%. The “Survivors at day 15” value [4] was 0%, the Activity (Cricetinae gen. sp. [5]) was 10% and the Decrease (Mus musculus [6]) was 56.2%. The Mortality range [7] was 13 days, the Mortality range [8] was 15 days and the Activity (Mus musculus [9]) was 47%. The “Survivors at day 8” value [10] was 100%, the “Survivors at day 15” value [10] was 100% and the “Survivors at day 8” value [11] was 100%. For the same compound, the “Survivors at day 15” value [11] was 63%, the Activity (Cricetinae gen. sp. [12]) was 18% and the “mice with papillomas %” value (Mus musculus [13]) was 40%. It also gave a Mortality range [14] of 14 days, a Decrease (Mus musculus [15]) of 89.6% and a Decrease (Mus musculus [16]) of 74.1%. The “Survivors at day 8” value [17] was 100%, the “Survivors at day 15” value [17] was 100% and the Activity (Cricetinae gen. sp. [18]) was 3%. It also gave an ED50 (Cricetinae gen. sp. [19]) of 1e-11.
For `CC1=C(c2ccc(/C=C/C(C)=C/C(=O)O)c(C)c2)C(C)(C)CCC1`, the inhibition [20] was 23%, the Activity (Cricetinae gen. sp. [21]) was 1% and the Activity (Cricetinae gen. sp. [22]) was 2%. For the same compound, the Activity (Cricetinae gen. sp. [23]) was 1%, the ED50 (Cricetinae gen. sp. [19]) was >1e-08 and the inhibition [24] was 9%.
With `CC1=C(/C=C/C(C)=C/C=C/c2ccc(C(=O)O)cc2)C(C)(C)CCC1` [PELRETIN] the Activity (Cricetinae gen. sp. [25]) was 6%, the Activity (Cricetinae gen. sp. [26]) was 3% and the inhibition [27] was 56%. For the same compound, the Activity (Cricetinae gen. sp. [28]) was 57%, the inhibition [29] was 33% and the ED50 (Cricetinae gen. sp. [19]) was 4e-10.
With `CCOC(=O)c1ccc(C2CC2c2ccc3c(c2)C2CCC3C2)cc1` (stereo unspecified) the inhibition [30] was 0%, the inhibition [31] was 12% and the Activity (Cricetinae gen. sp. [32]) was 4%. For the same compound, the Activity (Cricetinae gen. sp. [21]) was 1%, the Activity (Cricetinae gen. sp. [33]) was 33% and the ED50 (Cricetinae gen. sp. [19]) was 5e-09.
`CCOC(=O)c1ccc(/C=C(\C)[C@H]2CC2C2=C(C)CCCC2(C)C)cc1` (stereo partly specified) gave an inhibition [34] of 77%, an Activity (Cricetinae gen. sp. [35]) of 7% and an Activity (Cricetinae gen. sp. [36]) of 0%. For the same compound, the Activity (Cricetinae gen. sp. [37]) was 7%, the inhibition [38] was 80% and the ED50 (Cricetinae gen. sp. [19]) was 3e-10.
`CC1=C(/C=C/C(C)=C/c2ccc(C(=O)O)cc2)C(C)(C)CCC1` showed an inhibition [29] of 77% and an ED50 (Cricetinae gen. sp. [19]) of 3e-10.

Reference: ChEMBL document CHEMBL1122522, “Conformationally restricted retinoids” (1984)
